Test results from ChEMBL document CHEMBL1144361, “Identification of chemokine receptor CCR4 antagonist” (Bioorg Med Chem Lett, 2005).

Biological target: C-X-C chemokine receptor type 3 (Homo sapiens) (UniProt P49682)
Assay: Inhibitory concentration against CXC chemokine receptor 3

Question: For `CCN(CC)CCCC(C)Nc1nccc(NCc2ccc(Cl)cc2Cl)n1` (stereo not given), which IC50 is on record?
Answer: Its IC50 is over 30 µM.

Biological target: not listed separately
Assay: Inhibitory concentration against C-C chemokine receptor type 3
Parameters: species or system Homo sapiens

Question: Which IC50 does the source give for `CCN(CC)CCCC(C)Nc1nccc(NCc2ccc(Cl)cc2Cl)n1` (stereo not given) here?
Answer: The IC50 was 2 µM.

Biological target: C-C chemokine receptor type 2 (Homo sapiens, UniProt P41597)
Assay: Inhibitory concentration against C-C chemokine receptor type 2

Chain of C-C chemokine receptor type 2 (P41597 whole entry): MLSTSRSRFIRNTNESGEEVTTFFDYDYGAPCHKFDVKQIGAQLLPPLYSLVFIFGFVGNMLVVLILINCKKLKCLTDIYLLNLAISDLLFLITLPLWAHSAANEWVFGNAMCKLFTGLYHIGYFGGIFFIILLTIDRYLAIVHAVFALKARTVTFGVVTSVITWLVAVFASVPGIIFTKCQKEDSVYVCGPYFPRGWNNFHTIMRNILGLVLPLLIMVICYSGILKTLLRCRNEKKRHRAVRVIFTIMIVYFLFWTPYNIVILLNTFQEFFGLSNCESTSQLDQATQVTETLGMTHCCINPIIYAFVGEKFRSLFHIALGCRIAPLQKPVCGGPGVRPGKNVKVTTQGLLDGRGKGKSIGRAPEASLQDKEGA

Question: For `CCN(CC)CCCC(C)Nc1nccc(NCc2ccc(Cl)cc2Cl)n1` (stereo not given), which IC50 is on record?
Answer: Its IC50 is over 10 µM.

Biological target: T1, C-C chemokine receptor type 4 (Homo sapiens, UniProt P51679)
T1 sequence (P51679 whole entry): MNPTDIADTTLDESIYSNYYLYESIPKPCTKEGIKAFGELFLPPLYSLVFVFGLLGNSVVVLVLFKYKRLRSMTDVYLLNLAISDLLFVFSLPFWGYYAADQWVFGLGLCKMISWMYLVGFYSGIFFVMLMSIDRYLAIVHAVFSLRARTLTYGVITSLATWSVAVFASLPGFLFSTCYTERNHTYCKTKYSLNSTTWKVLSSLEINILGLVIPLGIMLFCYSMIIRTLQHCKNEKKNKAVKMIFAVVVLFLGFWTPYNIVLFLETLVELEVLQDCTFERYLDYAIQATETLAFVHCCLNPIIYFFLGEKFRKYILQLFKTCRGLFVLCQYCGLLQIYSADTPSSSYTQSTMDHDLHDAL
Assay: Inhibitory concentration against human C-C chemokine receptor type 4; range = 3.6-6.1 uM
Summary of the method: (§1)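 Whole-cell SPA binding: HEK293 stably expressing human CCR4, 4×10^4 cells/well on poly-L-lysine plates, cultured overnight at 37 °C. Compounds in DMSO (1%). Nonspecific defined with 100 nM unlabeled MDC. 15 min mixing, then 24 h at rt before counting.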

Question: For `CCN(CC)CCCC(C)Nc1nc(/C=C/c2ccccc2)nc2ccccc12` (stereo not given), which IC50 is on record?
Answer: Its IC50 is 6.1 µM.

Biological target: T1, C-C chemokine receptor type 4
Assay: Inhibitory concentration against human C-C chemokine receptor type 4
Summary of the method: as §1

Question: Which IC50 does the source give for `CCN(CC)CCCC(C)Nc1ccnc(COc2cccc(Cl)c2)n1` (stereo not given) here?
Answer: The IC50 was 25 µM.

Question: With `CCN(CC)CCCC(C)Nc1ccnc(COc2cccc(OC)c2)n1` (stereo not given) as the compound, how does the IC50 read?
Answer: Its IC50 is over 30 µM.

Question: For `CCN(CC)CCCC(C)Nc1nc(CCc2ccccc2)nc2ccccc12` (stereo not given), which IC50 is on record?
Answer: The IC50 was 2.4 µM.

Question: Which IC50 does the source give for `CCN(CC)CCCC(C)Nc1nc(COc2ccccc2)nc2ccccc12` (stereo not given) here?
Answer: The IC50 was 2 µM.

Question: With `CCN(CC)CCCC(C)Nc1ccnc(OCc2ccc(Cl)cc2Cl)n1` (stereo not given) as the compound, how does the IC50 read?
Answer: Its IC50 is 2.8 µM.

Question: Which IC50 does the source give for `CCN(CC)CCCC(C)Nc1ccnc(COc2ccccc2)c1` (stereo not given) here?
Answer: The IC50 was over 30 µM.

Question: Which IC50 does the source give for `CC(C)CCCC(C)Nc1nccc(OCc2ccc(Cl)cc2Cl)n1` (stereo not given) here?
Answer: The IC50 was over 10 µM.

Question: With `CCN(CC)CCCC(C)Nc1nccc(NCc2ccc(Cl)cc2Cl)n1` (stereo not given) as the compound, how does the IC50 read?
Answer: The IC50 was 0.27 µM.

Question: With `CCN(CC)CCCC(C)Nc1nc(C(=O)Nc2ccccc2)nc2ccccc12` (stereo not given) as the compound, how does the IC50 read?
Answer: The IC50 was over 10 µM.

Question: With `CCN(CC)CCCNc1nccc(OCc2ccc(Cl)cc2Cl)n1` as the compound, how does the IC50 read?
Answer: The IC50 was 8 µM.

Question: With `CCN(CC)CCCC(C)Nc1nc(Cc2ccccc2)nc2ccccc12` (stereo not given) as the compound, how does the IC50 read?
Answer: Its IC50 is 10 µM.

Question: For `CCN(CC)CCCC(C)Nc1nc(-c2ccccc2)nc2ccccc12` (stereo not given), which IC50 is on record?
Answer: Its IC50 is over 25 µM.

Question: With `CCN(CC)CCCC(C)Nc1nc(-c2ccc3ccccc3c2)nc2ccccc12` (stereo not given) as the compound, how does the IC50 read?
Answer: Its IC50 is 2.5 µM.

Question: Which IC50 does the source give for `CCN(CC)CCCCNc1nccc(OCc2ccc(Cl)cc2Cl)n1` here?
Answer: Its IC50 is 3 µM.

Question: With `CCN(CC)CCCC(C)Nc1ccnc(COc2cc(Cl)cc(Cl)c2)n1` (stereo not given) as the compound, how does the IC50 read?
Answer: Its IC50 is 25 µM.

Question: Which IC50 does the source give for `CCN(CC)CCCC(C)Nc1ccnc(COc2ccccc2Cl)c1` (stereo not given) here?
Answer: The IC50 was 17 µM.

Question: With `CCN(CC)CCCC(C)Nc1ccnc(COc2ccc(Cl)cc2Cl)c1` (stereo not given) as the compound, how does the IC50 read?
Answer: Its IC50 is 1.2 µM.

Question: With `CCN(CC)CCCC(C)Nc1ccnc(COc2ccc(Cl)c(Cl)c2)c1` (stereo not given) as the compound, how does the IC50 read?
Answer: Its IC50 is 4 µM.

Question: For `CCN(CC)CCCC(C)Nc1ccnc(COc2ccc(Cl)cc2)c1` (stereo not given), which IC50 is on record?
Answer: Its IC50 is 20 µM.

Question: For `CCN(CC)CCCC(C)Nc1ccnc(COc2ccc(F)cc2)c1` (stereo not given), which IC50 is on record?
Answer: Its IC50 is 18 µM.

Question: For `CCN(CC)CCCC(C)Nc1ccnc(COc2ccc(OC)cc2OC)n1` (stereo not given), which IC50 is on record?
Answer: Its IC50 is over 30 µM.

Question: With `CN(C)CCCCCNc1nccc(OCc2ccc(Cl)cc2Cl)n1` as the compound, how does the IC50 read?
Answer: The IC50 was 2 µM.

Question: For `CCN(CC)CCCC(C)Nc1nc(CCCc2ccccc2)nc2ccccc12` (stereo not given), which IC50 is on record?
Answer: Its IC50 is over 10 µM.

Question: Which IC50 does the source give for `CCN(CC)CCNc1nccc(OCc2ccc(Cl)cc2Cl)n1` here?
Answer: The IC50 was 9 µM.

Question: For `CCN(CC)CCCC(C)Nc1nccc(OCc2ccc(Cl)cc2Cl)n1` (stereo in doubt; 10a), which IC50 is on record?
Answer: The IC50 was 1.5 µM.

Question: Which IC50 does the source give for `CCN(CC)CCCC(C)Nc1nccc(OCc2ccc(Cl)cc2Cl)n1` (stereo in doubt; 11a) here?
Answer: The IC50 was 1.5 µM.
